Laboratory results: ChEMBL document CHEMBL1157595, “Synthesis and biological evaluation of botulinum neurotoxin a protease inhibitors” (J Med Chem, 2010)
Calls of active or inactive are those of the source. No cut-off for these calls is given here.

Experiments:
[1] = target: T1, Botulinum neurotoxin type A (Clostridium botulinum, UniProt P0DPI0); assay: Inhibition of Clostridium botulinum toxin BoNT/A light chain by FRET assay
How it was run: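 Recombinant BoNT/A light chain was assayed by FRET substrate cleavage in 50 mM HEPES–0.05% Tween, pH 7.4. Reactions were stopped with acetic acid (0.5% final), and cleaved substrate fluorescence was read at 485 nm after excitation at 398 nm.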

[2] = target: T1, Botulinum neurotoxin type A; assay: Inhibition of Clostridium botulinum toxin BoNT/A light chain by HPLC-based assay
How it was run: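 Secondary HPLC-based cleavage assay with recombinant BoNT/A light chain, used to confirm FRET data. Values are the average of two experiments with variation under 10%.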

Lethal factor = target: T2, Lethal factor (Bacillus anthracis, UniProt P15917); assay: Inhibition of Bacillus anthracis anthrax lethal factor by FRET assay
T2 sequence (P15917 whole entry): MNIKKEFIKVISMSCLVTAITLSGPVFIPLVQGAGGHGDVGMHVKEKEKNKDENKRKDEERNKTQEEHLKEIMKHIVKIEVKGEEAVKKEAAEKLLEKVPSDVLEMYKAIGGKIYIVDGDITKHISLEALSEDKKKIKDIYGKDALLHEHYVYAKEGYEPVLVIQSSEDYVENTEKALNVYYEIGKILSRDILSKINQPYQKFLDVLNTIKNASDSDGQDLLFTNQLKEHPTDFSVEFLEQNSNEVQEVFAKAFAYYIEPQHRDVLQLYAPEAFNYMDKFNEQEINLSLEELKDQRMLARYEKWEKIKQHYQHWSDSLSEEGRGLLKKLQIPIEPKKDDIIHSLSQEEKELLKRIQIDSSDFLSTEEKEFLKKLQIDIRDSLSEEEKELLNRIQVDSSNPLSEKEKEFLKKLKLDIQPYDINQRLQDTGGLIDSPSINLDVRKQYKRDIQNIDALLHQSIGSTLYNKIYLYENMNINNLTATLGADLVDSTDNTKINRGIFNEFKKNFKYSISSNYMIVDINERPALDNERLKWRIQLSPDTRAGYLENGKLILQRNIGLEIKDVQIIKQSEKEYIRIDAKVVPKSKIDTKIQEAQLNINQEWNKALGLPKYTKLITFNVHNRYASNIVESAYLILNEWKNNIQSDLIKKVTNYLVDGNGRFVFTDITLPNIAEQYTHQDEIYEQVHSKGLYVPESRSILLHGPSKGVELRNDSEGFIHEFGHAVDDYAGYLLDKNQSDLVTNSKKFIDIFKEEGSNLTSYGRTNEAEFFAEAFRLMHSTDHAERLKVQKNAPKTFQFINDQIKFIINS

[3] = target: T3, Botulinum neurotoxin type B (Clostridium botulinum) (UniProt P10844); assay: Inhibition of Clostridium botulinum toxin BoNT/B
T3 sequence (whole entry): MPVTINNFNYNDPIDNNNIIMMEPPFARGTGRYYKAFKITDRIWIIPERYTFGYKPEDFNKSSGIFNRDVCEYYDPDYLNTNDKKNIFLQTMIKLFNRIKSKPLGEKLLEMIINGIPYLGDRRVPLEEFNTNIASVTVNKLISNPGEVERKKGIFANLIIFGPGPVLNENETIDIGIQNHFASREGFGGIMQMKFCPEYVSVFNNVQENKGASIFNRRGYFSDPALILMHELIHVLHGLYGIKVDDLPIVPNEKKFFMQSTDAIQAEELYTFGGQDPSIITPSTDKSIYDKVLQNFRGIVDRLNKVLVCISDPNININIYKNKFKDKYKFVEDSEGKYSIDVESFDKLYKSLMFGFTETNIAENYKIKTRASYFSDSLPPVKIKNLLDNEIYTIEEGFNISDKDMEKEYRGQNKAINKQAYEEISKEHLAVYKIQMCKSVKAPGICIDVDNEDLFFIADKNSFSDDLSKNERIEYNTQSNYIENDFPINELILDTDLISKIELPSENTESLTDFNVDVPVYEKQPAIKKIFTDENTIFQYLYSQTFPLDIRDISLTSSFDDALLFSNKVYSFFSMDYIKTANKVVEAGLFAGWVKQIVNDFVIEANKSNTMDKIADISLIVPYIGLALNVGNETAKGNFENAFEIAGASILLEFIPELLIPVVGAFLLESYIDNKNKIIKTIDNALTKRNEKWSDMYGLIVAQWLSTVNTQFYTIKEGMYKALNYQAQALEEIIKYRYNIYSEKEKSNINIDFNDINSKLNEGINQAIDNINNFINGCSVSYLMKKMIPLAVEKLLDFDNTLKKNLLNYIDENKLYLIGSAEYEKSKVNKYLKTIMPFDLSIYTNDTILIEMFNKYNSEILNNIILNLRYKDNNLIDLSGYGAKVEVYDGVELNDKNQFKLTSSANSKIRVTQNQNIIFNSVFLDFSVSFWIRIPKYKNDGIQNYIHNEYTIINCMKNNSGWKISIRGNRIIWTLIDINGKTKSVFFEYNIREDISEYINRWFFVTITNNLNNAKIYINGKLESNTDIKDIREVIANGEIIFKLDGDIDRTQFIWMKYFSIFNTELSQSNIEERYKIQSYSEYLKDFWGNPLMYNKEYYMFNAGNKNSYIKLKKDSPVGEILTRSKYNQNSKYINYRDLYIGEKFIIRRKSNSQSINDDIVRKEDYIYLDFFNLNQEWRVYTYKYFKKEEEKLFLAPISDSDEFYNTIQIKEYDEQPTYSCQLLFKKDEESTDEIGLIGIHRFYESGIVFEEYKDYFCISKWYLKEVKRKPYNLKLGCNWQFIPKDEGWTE

[4] = target: T4, Interstitial collagenase (Homo sapiens) (UniProt P03956); assay: Inhibition of human MMP1
T4 sequence (whole entry): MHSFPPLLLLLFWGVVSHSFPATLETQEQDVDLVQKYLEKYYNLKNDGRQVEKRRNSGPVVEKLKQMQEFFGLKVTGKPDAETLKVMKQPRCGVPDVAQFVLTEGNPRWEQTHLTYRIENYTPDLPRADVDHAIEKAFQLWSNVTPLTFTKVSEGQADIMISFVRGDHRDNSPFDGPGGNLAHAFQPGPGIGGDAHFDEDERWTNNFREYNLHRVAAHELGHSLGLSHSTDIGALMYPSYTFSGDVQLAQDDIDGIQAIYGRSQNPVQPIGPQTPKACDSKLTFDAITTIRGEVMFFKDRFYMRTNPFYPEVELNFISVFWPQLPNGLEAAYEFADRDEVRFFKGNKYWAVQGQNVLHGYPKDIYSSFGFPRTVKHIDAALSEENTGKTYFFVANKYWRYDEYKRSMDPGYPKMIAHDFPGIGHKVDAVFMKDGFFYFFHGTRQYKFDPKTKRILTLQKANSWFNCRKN

[5] = target: Matrix metalloproteinase-9 (Homo sapiens) (UniProt P14780); assay: Inhibition of human MMP9
[6] = Selectivity ratio of IC50 for Bacillus anthracis anthrax lethal factor to IC50 for Clostridium botulinum toxin BoNT/A light chain
[7] = target: T1, Botulinum neurotoxin type A; assay: Inhibition of Clostridium botulinum toxin BoNT/A light chain
[8] = target: Botulinum neurotoxin type A (Clostridium botulinum) (UniProt P0DPI0); settings: 20 uM
Chain of Botulinum neurotoxin type A (Clostridium botulinum) (P0DPI0 2-448 limits assumed): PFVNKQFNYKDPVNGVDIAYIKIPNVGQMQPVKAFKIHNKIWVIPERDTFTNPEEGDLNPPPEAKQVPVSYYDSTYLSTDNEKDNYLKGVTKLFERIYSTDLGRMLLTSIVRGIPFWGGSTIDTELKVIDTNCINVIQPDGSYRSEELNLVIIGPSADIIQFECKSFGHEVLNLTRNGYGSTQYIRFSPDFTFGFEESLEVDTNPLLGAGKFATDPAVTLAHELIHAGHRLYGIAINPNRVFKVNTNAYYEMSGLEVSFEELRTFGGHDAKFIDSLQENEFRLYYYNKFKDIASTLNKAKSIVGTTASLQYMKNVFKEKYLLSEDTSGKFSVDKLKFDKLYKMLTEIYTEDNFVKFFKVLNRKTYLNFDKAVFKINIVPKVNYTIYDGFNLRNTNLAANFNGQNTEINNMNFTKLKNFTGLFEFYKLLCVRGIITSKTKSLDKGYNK

T1 sequence (P0DPI0 2-448 limits assumed): as above
Chain of Matrix metalloproteinase-9 (Homo sapiens) (P14780 whole entry): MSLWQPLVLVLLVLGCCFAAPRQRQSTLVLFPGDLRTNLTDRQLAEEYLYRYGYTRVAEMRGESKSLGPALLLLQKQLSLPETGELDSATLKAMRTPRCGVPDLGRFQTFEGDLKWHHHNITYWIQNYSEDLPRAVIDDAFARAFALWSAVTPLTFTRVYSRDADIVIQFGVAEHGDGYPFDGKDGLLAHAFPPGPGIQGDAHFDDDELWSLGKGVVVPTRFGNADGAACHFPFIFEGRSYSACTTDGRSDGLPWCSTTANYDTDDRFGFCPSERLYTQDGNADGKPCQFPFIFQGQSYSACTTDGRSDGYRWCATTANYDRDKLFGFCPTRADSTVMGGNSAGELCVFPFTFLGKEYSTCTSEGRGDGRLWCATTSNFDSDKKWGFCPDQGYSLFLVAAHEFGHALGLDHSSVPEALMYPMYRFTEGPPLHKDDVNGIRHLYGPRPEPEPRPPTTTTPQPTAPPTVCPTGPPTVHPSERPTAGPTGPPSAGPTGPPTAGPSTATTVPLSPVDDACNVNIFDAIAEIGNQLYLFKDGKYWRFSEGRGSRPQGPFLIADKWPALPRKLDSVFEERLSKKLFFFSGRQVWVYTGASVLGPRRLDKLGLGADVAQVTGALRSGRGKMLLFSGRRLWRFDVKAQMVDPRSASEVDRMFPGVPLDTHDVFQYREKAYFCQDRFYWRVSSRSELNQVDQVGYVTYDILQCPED

SMILES	IC50 [1] [µM]	IC50 [2] [µM]	IC50 (Lethal factor) [µM]	other results
c1cc(C2=NCCCN2)ccc1Oc1ccc(-c2cc3ccc(C4=NCCCN4)cc3[nH]2)cc1	21	43	> 100	
Clc1ccc2cc(-c3ccc(Oc4ccc(C5=NCCN5)cc4)cc3)[nH]c2c1	> 100		51	
N#Cc1ccc(Oc2ccc(-c3cc4ccc(C5=NCCN5)cc4[nH]3)cc2)c(Cl)c1	30		> 100	
c1cc(-c2cc3ccc(C4=NCCN4)cc3[nH]2)ccc1C1=NCCN1	20		49	inhibition [3]: inactive; inhibition [4]: inactive; inhibition [5]: inactive
CN(C)CC/N=C(\N)c1ccc(Oc2ccc(-c3cc4ccc(/C(N)=N/CCN(C)C)cc4[nH]3)cc2)cc1	2.5	4.4	28	Ratio IC50 [6]: 10; inhibition [3]: inactive; inhibition [4]: inactive; inhibition [5]: inactive
c1cc(-c2cc3ccc(C4=NCCN4)cc3s2)ccc1C1=NCCN1	43		> 100	
N#Cc1ccc(Oc2ccc(-c3cc4ccc(C#N)cc4[nH]3)nc2)cc1	> 100		> 100	
c1cc(C2=NCCN2)ccc1Oc1ccc(-c2cc3ccc(C4=NCCN4)cc3[nH]2)nc1	69	> 100	55	
c1cc(-c2cc3ccc(C4=NCCCN4)cc3[nH]2)ccc1C1=NCCCN1	> 100		> 100	
c1cc(C2=NCCCN2)ccc1Oc1ccc(-c2cc3ccc(C4=NCCCN4)cc3[nH]2)nc1	67	> 100	> 100	
c1cc(C2=NCCN2)ccc1Oc1ccc(-c2cc3ccc(C4=NCCN4)cc3[nH]2)cc1	12.5	9.4	43	
c1cc(C2=NCCN2)ccc1Oc1ccc(-c2nc3ccc(C4=NCCN4)cc3[nH]2)cc1	24.5			
CCOc1ccc(C(Nc2cccnc2)c2cc(Cl)c3cccnc3c2O)cc1 (configuration not stated)				IC50 [7]: 0.5 µM
c1cc(C2=NCCCN2)ccc1Oc1ccc(-c2nc3ccc(C4=NCCCN4)cc3[nH]2)cc1	28	41		
N#Cc1ccc(Oc2ccc(-c3cc4ccc(C#N)cc4[nH]3)cc2)cc1	> 100			
OC1CN=C(c2ccc(Oc3ccc(-c4cc5ccc(C6=NCC(O)CN6)cc5[nH]4)cc3)cc2)NC1 (configuration not stated)	7.3		> 100	Ratio IC50 [6]: 10
c1cc(-c2cc3ccc(C4=NCCCN4)cc3s2)ccc1C1=NCCCN1	> 100			
N=C(N)c1ccc(Oc2ccc(-c3cc4ccc(C(=N)N)cc4[nH]3)cc2)cc1	11	17	35	inhibition [8]: 75%
NC(=O)c1ccc(Oc2ccc(-c3cc4ccc(C(N)=O)cc4[nH]3)cc2)cc1	> 100		> 100	
Clc1ccc(Oc2ccc(-c3cc4ccc(C5=NCCN5)cc4[nH]3)cc2)c(Cl)c1	> 25	52	> 100	
c1cc(C2=NCCN2)ccc1Oc1ccc(-c2cc3ccc(C4=NCCN4)cc3s2)cc1	7.1	25	18	
N#Cc1ccc(Oc2ccc(-c3cc4ccc(C#N)cc4[nH]3)cc2)c(Cl)c1	> 100			
N#Cc1ccc(Oc2ccc(-c3cc4ccc(C(=N)N)cc4[nH]3)cc2)cc1	> 25		> 100	
c1cc(C2=NCCCN2)ccc1Oc1ccc(-c2cc3ccc(C4=NCCCN4)cc3s2)cc1	54		> 100	
NCCCCCCCNCCCCCCCNC(=O)c1cc(CCC(=O)NO)c(CCC(O)(c2ccccc2)c2ccccc2)[nH]1				IC50 [7]: < 1 µM; Ki [7]: 0.76 µM
